Test results taken from ChEMBL document CHEMBL1132202, “2-Amino-3-substituted-6-[(E)-1-phenyl-2-(N-methylcarbamoyl)vinyl]imid azo[1,2-a]pyridines as a novel class of inhibitors of human rhinovirus: stereospecific synthesis and antiviral activity” (J Med Chem, 1999).
≈ marks a conversion by molar mass, not a printed value.

Key:
[1] = Compound was measured for inhibition on Human Rhinovirus-14 by using PRA assay (Antiviral activity); assay type: functional, Human rhinovirus sp.
Summary of the method: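 H-HeLa cells grown in 60-mm dishes at 37 °C in MEM with 10% newborn calf serum and 1% nonessential amino acids. Overlay contained varied compound concentrations. Incubated 35 °C for 48 h, fixed with 10% formalin, stained with 0.5% crystal violet, plaques counted. Duplicate wells averaged vs DMSO controls. IC50 (50% plaque inhibition) by Reed-Muench from linear region of the curve.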

[2] = Compound was evaluated for cellular toxicity in on Human Rhinovirus-14 by using CPE/XTT assay (cytopathic effect assay); settings: human rhinovirus sp.; read-out: TC50 (the source's name)
Summary of the method: (§1)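 CPE assay run per an earlier protocol, except that surviving host cells were quantified with XTT as substrate rather than crystal violet staining. The same assay gave the cellular toxicity TC50. Control samples without drug received 0.1% DMSO.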

[3] = Compound was measured for inhibition on Human Rhinovirus-14 by using CPE/XTT assay (Antiviral activity); assay type: functional, Human rhinovirus sp.; summary of the method: as §1
[4] = Ratio of TC50 value to the IC50 value measured on rhinovirus-14 by using CPE/XTT assay.; assay type: functional
Summary of the method: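 Cytopathic-effect assay run per an earlier method, except that surviving host cells were quantified by XTT reduction instead of crystal violet staining. General cellular toxicity was taken as TC50, and the ratio was TC50 divided by IC50. No-drug controls received 0.1% DMSO.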

SMILES	IC50 [1]	CC50 [2]	IC50 [3]	TC50/IC50 [4]
CNC(=O)/C=C(\c1ccccc1)c1ccc2nc(N)c(I)n2c1	> 3.2 µg/mL	–	–	–
CNC(=O)/C=C(\c1ccccc1)c1ccc2nc(N)c(-c3cc(F)ccc3F)n2c1	0.18 µg/mL (≈ 0.445 µM)	4.87 µg/mL (≈ 12 µM)	0.16 µg/mL (≈ 0.396 µM)	30
CNC(=O)/C=C(\c1ccccc1)c1ccc2nc(N)c(S(=O)(=O)C(C)C)n2c1	0.64 µg/mL (≈ 1.61 µM)	–	–	–
CNC(=O)/C=C(\c1ccccc1)c1ccc2nc(N)cn2c1	> 10 µg/mL	–	–	–
CNC(=O)/C=C(\c1ccccc1)c1ccc2nc(N)c(-c3ccc(F)c(F)c3F)n2c1	0.17 µg/mL (≈ 0.402 µM)	6.98 µg/mL (≈ 16.5 µM)	0.21 µg/mL (≈ 0.497 µM)	33
CNC(=O)/C=C(\c1ccccc1)c1ccc2nc(N)c(SC(C)C)n2c1	0.17 µg/mL (≈ 0.464 µM)	10 µg/mL (≈ 27.3 µM)	0.21 µg/mL (≈ 0.573 µM)	48
CNC(=O)/C=C(\c1ccccc1)c1ccc2nc(N)c(-c3ccc(F)cc3C(F)(F)F)n2c1	0.44 µg/mL (≈ 0.968 µM)	> 10 µg/mL	0.48 µg/mL (≈ 1.06 µM)	>21
CNC(=O)/C=C(\c1ccccc1)c1ccc2nc(N)c(-c3ccccc3)n2c1	0.27 µg/mL (≈ 0.733 µM)	5.03 µg/mL (≈ 13.7 µM)	0.3 µg/mL (≈ 0.814 µM)	17
